Assays:
Assay type in all cases: functional, organism-based
[1] = system: Influenza A virus; assay: Antiviral activity against influenza A (A/North Carolina/02/2009 (H1N1)) virus after 30 mins by NA-star substrate based chemiluminescent assay; settings: 0.5 h
How it was run: (§1)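 Titrated virus in NA-Star buffer (26 mM MES, 4 mM CaCl2, pH 6.0) was preincubated with ten half-log inhibitor dilutions (0.03–1,000 nM final) for 30 min at 37°C, then with substrate for 30 min at room temperature. Accelerator solution was added and luminescence read for 0.1 s. IC50 came from a Vmax·[1−x/(K+x)] fit, mean of ≥3 experiments.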

[2] = system: Influenza A virus; assay: Antiviral activity against influenza A (A/Washington/29/2009 (H1N1)) virus after 16 to 18 hrs by fetuin substrate based colorimetric assay
How it was run: (§2)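 Colorimetric NA inhibition with fetuin substrate. Virus was diluted in NA-Star buffer (26 mM MES, 4 mM CaCl2, pH 6.0) to give OD549 of 0.4–0.8 after 18 h. It was preincubated with ten half-log inhibitor dilutions (0.03–1,000 nM final) for 1 h at 37°C, then with fetuin (5.5 mg/ml final) for 16–18 h at 37°C. Released sialic acid was read at 549 nm after periodate/TBA reaction and butanol extraction. IC50 came from a Vmax·[1−x/(K+x)] fit, mean of ≥2 experiments.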

[3] = system: Influenza A virus; assay: Antiviral activity against influenza A (A/New York/18/2009 (H1N1)) virus after 16 to 18 hrs by fetuin substrate based colorimetric assay; how it was run: as §2
[4] = system: Influenza A virus; assay: Antiviral activity against influenza A (A/Washington/10/2008 (H1N1)) virus after 30 mins by NA-star substrate based chemiluminescent assay; settings: 0.5 h; how it was run: as §1
[5] = system: Influenza A virus; assay: Antiviral activity against influenza A (A/Washington/10/2008 (H1N1)) virus after 30 mins by MUNANA substrate based fluorometric assay; settings: 0.5 h
How it was run: (§3)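 Fluorometric NA inhibition with MUNANA (100 μM final). Titrated virus in NA-Star buffer (26 mM MES, 4 mM CaCl2, pH 6.0) was preincubated with ten half-log inhibitor dilutions (0.03–1,000 nM final) for 30 min at 37°C, then with substrate for 30 min at 37°C. The reaction was stopped with 0.1 M glycine in 25% ethanol, pH 10.7, and 4-methylumbelliferone was read at ex 365/em 450 nm. IC50 came from a Vmax·[1−x/(K+x)] fit, mean of ≥3 experiments.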

[6] = system: Influenza A virus; assay: Antiviral activity against influenza A (A/New York/18/2009 (H1N1)) virus after 30 mins by MUNANA substrate based fluorometric assay; settings: 0.5 h; how it was run: as §3
[7] = system: Influenza A virus; assay: Antiviral activity against influenza A (A/North Carolina/02/2009 (H1N1)) virus after 16 to 18 hrs by fetuin substrate based colorimetric assay; how it was run: as §2
[8] = system: Influenza A virus; assay: Antiviral activity against influenza A (A/Washington/10/2008 (H1N1)) virus after 16 to 18 hrs by fetuin substrate based colorimetric assay; how it was run: as §2
[9] = system: Influenza A virus; assay: Antiviral activity against influenza A (A/Washington/29/2009 (H1N1)) virus after 30 mins by MUNANA substrate based fluorometric assay; settings: 0.5 h; how it was run: as §3
[10] = system: Influenza A virus; assay: Antiviral activity against influenza A (A/Singapore/91/2009 (H1N1)) virus after 30 mins by NA-star substrate based chemiluminescent assay; settings: 0.5 h; how it was run: as §1
[11] = system: Influenza A virus; assay: Antiviral activity against influenza A (A/North Carolina/02/2009 (H1N1)) virus after 30 mins by MUNANA substrate based fluorometric assay; settings: 0.5 h; how it was run: as §3
[12] = system: Influenza A virus; assay: Antiviral activity against influenza A (A/Washington/29/2009 (H1N1)) virus after 30 mins by NA-star substrate based chemiluminescent assay; settings: 0.5 h; how it was run: as §1
[13] = system: Influenza A virus; assay: Antiviral activity against influenza A (A/Singapore/91/2009 (H1N1)) virus after 16 to 18 hrs by fetuin substrate based colorimetric assay; how it was run: as §2
[14] = system: Influenza A virus; assay: Antiviral activity against influenza A (A/Singapore/91/2009 (H1N1)) virus after 30 mins by MUNANA substrate based fluorometric assay; settings: 0.5 h; how it was run: as §3
[15] = system: Influenza A virus; assay: Antiviral activity against influenza A (A/New York/18/2009 (H1N1)) virus after 30 mins by NA-star substrate based chemiluminescent assay; settings: 0.5 h; how it was run: as §1

With `C/C=C\[C@@H]1C[C@H](C(=O)O)N[C@H]1[C@@H](NC(C)=O)[C@](C)(CCC)OC` the IC50 [1] was 0.18 nM, the IC50 [2] was 1.31 nM and the IC50 [3] was 0.9 nM. The IC50 [4] was 0.16 nM, the IC50 [5] was 0.51 nM and the IC50 [6] was 0.74 nM. The IC50 [7] was 0.75 nM, the IC50 [8] was 1.03 nM and the IC50 [9] was 0.53 nM. It also gave an IC50 [10] of 0.27 nM, an IC50 [11] of 0.51 nM and an IC50 [12] of 0.35 nM. It also gave an IC50 [13] of 1.4 nM, an IC50 [14] of 0.46 nM and an IC50 [15] of 0.43 nM.

With `CCC(CC)[C@H](NC(C)=O)[C@@H]1[C@H](O)[C@@H](C(=O)O)C[C@H]1NC(=N)N` [PERAMIVIR ANHYDROUS] the IC50 [1] was 0.08 nM, the IC50 [2] was 0.49 nM and the IC50 [3] was 0.41 nM. The IC50 [4] was 0.11 nM, the IC50 [5] was 0.18 nM and the IC50 [6] was 0.32 nM. It also gave an IC50 [7] of 0.7 nM, an IC50 [8] of 0.75 nM and an IC50 [9] of 0.2 nM. It also gave an IC50 [10] of 0.11 nM, an IC50 [11] of 0.19 nM and an IC50 [12] of 0.14 nM. The IC50 [13] was 0.55 nM, the IC50 [14] was 0.14 nM and the IC50 [15] was 0.12 nM.

Compound `CO[C@@H]([C@@H]1OC(C(=O)O)=C[C@H](NC(=N)N)[C@H]1NC(C)=O)[C@H](O)CO` [LANINAMIVIR] has an IC50 [2] of 1.57 nM, an IC50 [3] of 0.74 nM and an IC50 [4] of 0.14 nM. For the same compound, the IC50 [5] was 0.53 nM, the IC50 [6] was 0.96 nM and the IC50 [7] was 0.86 nM. For the same compound, the IC50 [8] was 0.79 nM, the IC50 [9] was 0.74 nM and the IC50 [10] was 0.3 nM. It also gave an IC50 [11] of 0.61 nM, an IC50 [12] of 0.49 nM and an IC50 [13] of 0.9 nM. The IC50 [14] was 0.51 nM and the IC50 [15] was 0.49 nM.

From ChEMBL document CHEMBL1649328, “Assessment of pandemic and seasonal influenza A (H1N1) virus susceptibility to neuraminidase inhibitors in three enzyme activity inhibition assays” (Antimicrob Agents Chemother, 2010)
